Results on three molecules are retold here after article PMC4033650 (ACS Chemical Biology, 2014).

Read-outs that look alike come from different tables or passages of the source. Positions of bridges follow the written chain, without caps; N, C: chain ends. Non-standard residues stand in square brackets, D forms with d. Residues, ends and D or L forms follow the SMILES beside them. *: point of attachment. Gly(octyl) = CCCCCCCC[C@H](N)C(=O)O; Octanoyl = CCCCCCCC(=O)*; Dab = NCC[C@H](N)C(=O)O

The nature of data set [1]: Tolerability after bolus dose in rats. The format is in vivo, rat. To be noted: intravenous bolus, 0.75 mg/kg.
In data set [2] the test system is polymyxin-resistant clinical isolates of P. aeruginosa, A. baumannii, and K. pneumoniae. In words: MIC screen against polymyxin-resistant Gram-negative clinical isolates. The format is cell-based. The conditions noted are these: for MICs: polymyxin-resistant clinical isolates of P. aeruginosa, A. baumannii, K. pneumoniae. In short, it runs like this:
(§1)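 Broth microdilution in cation-adjusted Mueller–Hinton broth. […] Plates were incubated 18–20 h at 37 °C. MIC was taken as the lowest concentration inhibiting visible growth.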

For data set [3], the system named is panel of ATCC and clinical isolates. In words: MIC in the presence of Mg2+. The format is cell-based. The conditions noted are these: addition of 16 mM of Mg2+; data not shown. In short, it runs like this: as §1
The subject of data set [4] is polymyxin-resistant clinical isolate of P. aeruginosa. In words: Neutropenic mouse lung infection model. To be noted: 24 h after single-dose treatment (40 mg/kg); inoculum 5.42 ± 0.54 log CFU/lung. It counts as in vivo. The gist of the method: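 The model used neutropenic mice with lung infection, following the group's earlier protocol. One polymyxin-susceptible and one polymyxin-resistant P. aeruginosa strain were used. Lung bacterial burden was counted at 0 and 24 h after treatment.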

Data set [5] can be described thus: Tolerability after bolus dose in mice. It counts as in vivo, mouse. The conditions noted are these: subcutaneous bolus, 40 mg/kg.
Data set [6] is described as follows: Pharmacokinetics after single-dose intravenous administration in rats. The conditions noted are these: rat, in vivo.
The next data set deals with purified LPS. In words: Dansyl-polymyxin LPS displacement binding assay. The gist of the method:
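LPS was purified from bacteria, and its molar concentration was set by the purpald Kdo assay. Test compound binding to LPS was read as displacement of a synthetic dansyl-polymyxin probe, using the group's published protocol.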

In the next data set the test system is human red blood cells. In words: Hemolysis of human red blood cells. It counts as cell-based. To be noted: concentrations up to 32 mg/L.
A short description of data set [7]: Plasma protein binding by equilibrium dialysis. The conditions noted are these: pooled healthy human plasma. It counts as in vitro ADME. Background: Equilibrium dialysis compares concentrations on both sides of a semipermeable membrane.
The nature of data set [8]: Nephrotoxicity in mice, kidney histopathology. To be noted: subcutaneous, accumulated dose 105 mg/kg. The format is in vivo, mouse. In short, it runs like this: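 Mice (three groups, n = 3) received subcutaneous injections over 3–4 days to an accumulated 105 mg/kg of test compound or polymyxin B sulfate, with a saline control. Kidneys were formalin-fixed (10%) and sectioned through cortex, medulla and papilla, then stained and graded: grade 1 (mild tubular damage) = 1, grade 2 (severe, necrosis) = 4, grade 3 (cortical necrosis/infarction) = 10.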

Data set [9] concerns polymyxin-resistant clinical P. aeruginosa isolate. In words: MIC by broth microdilution, polymyxin-resistant P. aeruginosa isolate. It counts as cell-based, Pseudomonas aeruginosa. In short, it runs like this:
(§2)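 Broth microdilution was run in cation-adjusted Mueller–Hinton broth in polypropylene plates. The inoculum was about 10^6 cfu/mL, mixed 1:1 with broth containing test compound (0 to 128 mg/L). Plates were incubated 18–20 h at 37 °C. MIC was the lowest concentration with no visible growth.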
(Dilution methods test growth across graded concentrations, often in twofold steps.)

For data set [10] the following is noted: rats ref 23; cited from earlier work.
Data set [11] concerns polymyxin-susceptible P. aeruginosa ATCC 27853. In words: MIC by broth microdilution, P. aeruginosa ATCC 27853. The format is cell-based, Pseudomonas aeruginosa. The gist of the method:
as §2

Data set [12] relates to polymyxin-resistant clinical P. aeruginosa isolate. In words: Static time-kill, polymyxin-resistant P. aeruginosa isolate. The format is cell-based, Pseudomonas aeruginosa. To be noted: 32 mg/L.

What is called Vd is the apparent volume that relates the amount in the body to the concentration in plasma or blood. Low readings indicate confinement near the circulation, high ones extensive tissue distribution. A word on the clearance: it is the volume of plasma or blood freed of the substance per unit of time. The term half-life denotes how long it takes for the measured level to halve. On to `CCCCCCCC[C@@H]1NC(=O)[C@@H](Cc2ccccc2)NC(=O)[C@H](CCN)NC(=O)[C@@H](NC(=O)[C@H](CCN)NC(=O)[C@@H](NC(=O)[C@H](CCN)NC(=O)CCCCCCC)[C@@H](C)O)CCNC(=O)[C@H]([C@@H](C)O)NC(=O)[C@H](CCN)NC(=O)[C@H](CCN)NC1=O` [FADDI-002] (Octanoyl-[Dab]T[Dab][Dab][Dab][dF][Gly(octyl)][Dab][Dab]T; lactam 4-C), for which, in data set [1], the adverse effects result is reported as “no adverse effects were observed”. Also, the antimicrobial activity result in [2] (panel of polymyxin-resistant Gram-negative clinical isolates) is on record as “potent antimicrobial activity”. Besides, the “increase in MICs on addition of Mg2+” value in [3] is ≤ 2 fold. In addition, in [4], the “bacterial burden in the lungs” value is given as 4.75 ± 0.80 log CFU/lung. Besides, the adverse effects result in [5] is “no adverse effects were observed”. Further, in data set [6], the Vd is 0.195 to 0.313 L/kg, the clearance lay within 0.66 to 1.3 mL/min/kg and the half-life is 2.77 to 3.4 h. The “higher LPS binding affinity compared to PMB and colistin” value in the data set with purified LPS is “up to 27.1 fold”.
As to Polymyxin B [PMB], the MICs in data set [2] is listed as > 128 mg/L. Moreover, in data set [3], the “increase in MICs on addition of Mg2+” value turned out to be 16 fold. For the same molecule, the “hemolysis of human red blood cells” value in the data set with human red blood cells is recorded as “no detectable hemolysis”. Moreover, the “plasma protein binding (bound)” value in [7] is ~51%. Moreover, the “histological grade of kidney lesions” value in data set [8] was “grade 1”.
As a reminder, the MIC is the lowest concentration that inhibits growth of the organism. Read a low MIC as greater potency. With colistin, the MICs in data set [2] is reported as > 128 mg/L. For the same molecule, the “hemolysis of human red blood cells” value in the data set on human red blood cells is given as “no detectable hemolysis”. In addition, in data set [4], the “bacterial burden in the lungs” value is given as 6.71 ± 0.46 log CFU/lung. In data set [9], the MIC was > 128 µg/mL. Further, in data set [10], the half-life is 1.24 h, the total clearance is recorded as 5.2 mL/min/kg and the volume of distribution was 0.496 L/kg. The same molecule registered a minimal inhibitory concentration (MIC) in [11] of 1 µg/mL. For the same molecule, in [12], the “bacterial killing in time-kill” value is on record as “no killing was observed”.
